# NR1D1 modulator – modulates human Rev-erb alpha binding to DNA. Rev-erbα–FITC-DNA binding, fluorescence polarization, 90 min. activity, % at 10 µM. 370,000 tested, 0.79% active. AID 1259318;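 active = activity above about 14%, limit read from the data; passing the limit was not always enough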;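 note: 0% = DMSO wells with 35 nM protein and 100% = DMSO wells with 750 nM protein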
# Target sequence (P20393 whole entry, looked up): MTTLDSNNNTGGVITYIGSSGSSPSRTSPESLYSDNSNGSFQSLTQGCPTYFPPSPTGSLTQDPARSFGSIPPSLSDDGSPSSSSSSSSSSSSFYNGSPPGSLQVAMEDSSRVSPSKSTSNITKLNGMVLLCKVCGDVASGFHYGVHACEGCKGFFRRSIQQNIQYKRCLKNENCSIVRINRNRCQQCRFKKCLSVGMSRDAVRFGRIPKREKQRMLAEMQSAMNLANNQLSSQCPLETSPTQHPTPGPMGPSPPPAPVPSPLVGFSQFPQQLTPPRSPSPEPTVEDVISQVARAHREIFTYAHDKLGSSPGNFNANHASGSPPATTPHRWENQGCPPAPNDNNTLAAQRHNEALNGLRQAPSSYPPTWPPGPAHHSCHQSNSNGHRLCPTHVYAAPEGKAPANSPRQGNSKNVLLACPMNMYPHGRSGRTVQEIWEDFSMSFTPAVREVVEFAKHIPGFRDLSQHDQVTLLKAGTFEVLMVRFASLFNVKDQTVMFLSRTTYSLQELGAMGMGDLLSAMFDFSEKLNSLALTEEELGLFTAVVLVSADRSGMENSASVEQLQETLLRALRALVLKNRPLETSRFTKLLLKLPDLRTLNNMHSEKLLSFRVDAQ
# PG9 Ab binder – binds the HIV-1 gp120 antibody PG9; 360,000 tested, 0.43% active; inhibition, % at 6.7 µM; AID 624416; TR-FRET gp120-PG9 antibody binding; in the data active = inhibition above about 8.5%
# NR2E3 ag-1 – NR2E3 (human) agonism; GST-NR2E3/biotin-RetCOR TR-FRET, 1536-well; Q9Y5X4; inhibition of corepressor binding, % at 4.78 µM; 320,000 tested, 0.12% active;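 active = percent inhibition above the cutoff of mean plus 3 SD of all tested compounds, set per screening campaign, cut at about 20% in these data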;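 note: 0% = DMSO wells and 100% = biotin wells as full block of FRET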
#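 Material – GST-tagged NR2E3 plus biotinylated RetCOR corepressor · Quantity – NR2E3 fusion 1.35 nM · Times – 5 h incubation at 4 °C · Medium – pH 7.5 Tris-based buffer · Technique – TR-FRET, Eu(K)-anti-GST donor, streptavidin-D2 acceptor, ex 340, em 617/671 nm · Benchmarks – high control biotin, low control 0.6% DMSO · Format – 1536-well plates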
# NR2E3 ag-2 – agonists of human NR2E3 nuclear receptor; CHO-S Gal4-NCOR/VP16-NR2E3 two-hybrid, luciferase; 360,000 tested, 0.35% active; Q9Y5X4; AID 602229; inhibition of corepressor binding, % at 3.98 µM;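 active = inhibition above the mean of all tested compounds plus 3 SD, cut at about 70% in these data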;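 note: 0% = DMSO with NR2E3 transfected cells and 100% = cells lacking NR2E3 construct; higher means lower luciferase signal from less NR2E3 corepressor binding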
# NR2E3 ag confirm – confirmation of human NR2E3 agonists. AID 624378. CHO-S mammalian two-hybrid NR2E3-NCOR, luciferase luminescence. inhibition, % at 3.98 µM. shares compounds with NR2E3 ag-2. 2,300 tested, 51% active;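 active = average inhibition above a cutoff equal to the mean inhibition of all tested compounds plus one SD, cut at about 70% in these data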;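 note: 0% = DMSO in NR2E3 cells and 100% = DMSO in cells lacking NR2E3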
# VP16 counter – reduces GAL4-VP16 reporter signal in NR2E3 counterscreen. shares compounds with NR2E3 ag-2. AID 624379. inhibition, % at 3.98 µM. 2,300 tested, 29% active. CHO-S GAL4-VP16 luciferase reporter, luminescence;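 active = mean inhibition above a cutoff equal to the average over all tested compounds plus one standard deviation, cut at about 70% in these data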;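 note: luciferase from a UAS reporter driven by GAL4-VP16 transactivation; 0% = DMSO with VP16-transfected cells and 100% = DMSO with cells lacking VP16; higher means less reporter light so more repression of VP16 activity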
# Active calls of the source: *; . = not tested or not shown. In the library only some 1.4% were active in any assay of this set; here they are far more common.
SMILES,NR1D1 modulator,PG9 Ab binder,NR2E3 ag-1,NR2E3 ag-2,NR2E3 ag confirm,VP16 counter
CCCc1c(Cc2cccc(F)c2)ncn1CCc1ccccc1OC,-4,-3,.,.,.,.
CCc1nnc(NC(=O)c2ccc(S(=O)(=O)N3CCCc4ccccc43)cc2)o1,9,1,-1,54,88*,44
CCC(C)[C@H]1CNCCN1CCc1cc(C(F)(F)F)cc(C(F)(F)F)c1 (stereo partly drawn),0,-1,-1,17,.,.
CCCCCCNC(=O)C1CSCCS(=O)(=O)N1Cc1ccc(C)cc1 (stereo not drawn),2,.,.,.,.,.
CCCOc1ccc(S(=O)(=O)NCc2ccc(OC)cc2)cc1,4,-1,1,50,63,49
CCN(CC(=O)NCc1cccs1)C(=O)c1ccc(-c2cccc(C(F)(F)F)c2)o1,-5,-1,1,54,20,-7
S=C(NCc1ccc(Cl)cc1)Nc1ccncc1,2,0,1,100*,84*,81*
O=S(=O)(c1ccc(F)cc1)N1CCN(c2ccc(F)cc2)CC1,0,0,1,-37,.,.
CC(C)Cc1ccc(C(C)C(=O)Nc2cccnc2)cc1 (stereo not drawn),-6,0,0,50,89*,76*
NC(=O)CSc1nnc(-c2ccncc2)n1-c1ccc(Cl)cc1,-10,2,4,15,.,.
COc1ccc(NS(=O)(=O)c2ccc(N3CCCCC3)c(N)c2)cc1,2,2,1,92*,95*,86*
COc1ccc(NS(=O)(=O)c2ccc(C(=O)N3CCC(C)CC3)cc2)cc1,1,-1,.,56,25,25
COC(=O)[C@]12CCCCC=C1N(Cc1ccccc1)C(=O)[C@H](CC(=O)N1CCCCC1)C2,-1,-2,.,0,.,.
Cc1ccnc(NC(=S)N2CCN(c3cccc(C(F)(F)F)c3)CC2)c1,3,0,-59,84*,91*,33
COCCCN1C(=O)[C@H](CC(=O)NCc2cccc(C(F)(F)F)c2)[C@]2(C(=O)OC)CCCCC=C12,3,.,.,.,.,.
O=C(CC[C@H]1O[C@@H](n2ccc(=O)[nH]c2=O)[C@H](O)[C@@H]1O)N[C@H](Cc1ccccc1)C(=O)NC1CCCCC1,1,0,.,-13,.,.
CCOC(=O)c1sc(=NC(=O)c2ccc(F)cc2)n(C)c1C,15,0,-1,-82,.,.
c1ccc(Nc2nc(N3CCCC3)nc(N3CCOCC3)n2)cc1,-1,-1,-1,44,.,.
CCOC(=O)CSc1nc2cc3c(cc2cc1CC)OCCO3,11,3,3,3,.,.
Cc1ccccc1CN1[C@@H](CC(C)C)COc2cc(Br)ccc2S1(=O)=O,-1,3,.,.,.,.
Cc1csc2c(N3CCN(C(=S)Nc4ccc(F)cc4F)CC3)ncnc12,-4,1,3,90*,97*,88*
O=C(c1cc2cc(F)ccc2[nH]1)N1CCc2ccccc2C1,7,-2,-3,-66,.,.
Cc1ccc(NC(=O)c2c(C)noc2-c2snnc2C)cc1,8,-1,3,-19,.,.
Nc1ccc(Oc2ccccc2-c2ccccc2)cc1,5,-2,-2,48,31,37
CCc1cccc(NS(=O)(=O)c2ccc3c(c2)NC(=O)C(C)S3)c1 (stereo not drawn),0,-2,2,48,66,57
SMILES,NR1D1 modulator,PG9 Ab binder,NR2E3 ag-1,NR2E3 ag-2,NR2E3 ag confirm,VP16 counter
CCCc1ccc(-c2ccc(/C=C/C(=O)O)cc2)nc1,-2,-3,-1,75*,85*,61
CC(=O)N(/N=C1\Sc2ccccc2C1=O)c1ccc(C)cc1C,-6,-2,-1,67,62,22
O=C(CCc1ccccc1)N[C@H]1C(=O)CCC[C@]12C(=O)N(Cc1ccccc1)c1ccccc12,1,.,.,.,.,.
Cc1ccccc1NC(=O)c1c(C)[nH]c(=S)c(C#N)c1-c1ccc(Cl)cc1,-6,1,5,-3,.,.
C=CCOC(=O)c1[nH]c2c(c1C)C(=O)CC(c1cc(OC)c(OC)c(OC)c1)C2 (stereo not drawn),.,.,0,54,73*,45
COc1ccc(CC(=O)Nc2ccncc2Cl)cc1,-4,0,-2,92*,87*,71*
O=C(CSc1cccc[n+]1[O-])c1cc2ccccc2o1,.,.,2,78*,-22,-16
CN(CC(=O)Nc1ccccc1Cl)C(=O)c1cccc(S(=O)(=O)N2CCN(Cc3ccccc3)CC2)c1,-1,0,1,102*,63,46

# Screening data from PubChem.
